Source: ChEMBL document CHEMBL5724801, “EUbOPEN Chemogenomics Library - Multiplex” (2024)
Several values for one entry are separate records, joined by “and”; a condition that tells them apart may be missing. Identical values can stand only once.

The compounds below were run on U2OS (assay: Multiplex assay against U2OS). Conditions: human, 12 h, 1 µM, compound concentration 1 uM.
Format: toxicity, cell-based
Summary of the method: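 Cells stained live at seeding with Hoechst33342, BioTracker Green Microtubule Cytoskeleton Dye, MitoTracker Red and Annexin V Alexa Fluor 680 were imaged on a CQ1 microscope at 37°C and 5% CO2 after compound addition. Their classification by CellPathfinder machine-learning gating ran from Hoechst high-intensity objects versus normal cells, to healthy, pyknosed or fragmented nuclei among normal cells, to mitotic or apoptotic among pyknosed cells. Tubulin, mitochondrial-mass and membrane-permeability phenotypes are per cents of healthy-nucleus cells.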

SMILES	Population Apoptotic (%)	Population Fragmented Nuclei (%)	Population Healthy Nuclei (%)	Population Hoechst High Intensity Objects (%)	Population Membrane Permeable-Phenotype (%)	Population Mitochondria Different-Phenotype (%)	Population Mitotic Cells (%)	Population Normal (%)	Population Pyknosed Nuclei (%)	Population Tubulin-Different-Phenotype (%)
CCC(=N\O)/C(C)=C/c1ccc(F)cc1 [A-079]	48.57% and 40.91%	1.07% and 0%	91.47% and 83.94%	0	0.47% and 1.74%	0% and 11.3%	51.43% and 59.09%	100	7.46% and 16.06%	0.47% and 1.74%
O=c1nc2[nH]c3ccccc3nc-2c(=O)[nH]1 [ALLOXAZINE]	70% and 75%	25% and 15%	61% and 74%	2	5%	0% and 5%	29% and 25%	97	12% and 10%	3%

Same assay, conditions: human, 12 h, 1 µM, compound concentration 1 uM

SMILES	Total Cell Count
O=c1nc2[nH]c3ccccc3nc-2c(=O)[nH]1 [ALLOXAZINE]	195 and 122

Same assay, conditions: human, 12 h, 10 µM, compound concentration 10 uM

SMILES	Population Apoptotic (%)	Population Fragmented Nuclei (%)	Population Healthy Nuclei (%)	Population Hoechst High Intensity Objects (%)	Population Membrane Permeable-Phenotype (%)	Population Mitochondria Different-Phenotype (%)	Population Mitotic Cells (%)	Population Normal (%)	Population Pyknosed Nuclei (%)	Population Tubulin-Different-Phenotype (%)
CCC(=N\O)/C(C)=C/c1ccc(F)cc1 [A-079]	36.67% and 36.84%	3.39% and 2.96%	88.14% and 82.96%	0%	1.6% and 0.89%	0% and 4.46%	63.33% and 63.16%	100%	8.47% and 14.07%	0.64% and 0.89%
O=c1nc2[nH]c3ccccc3nc-2c(=O)[nH]1 [ALLOXAZINE]	86% and 88%	33% and 13%	59% and 78%	0% and 1%	7%	0% and 5%	13% and 11%	99% and 98%	7%	1% and 3%

Same assay, conditions: human, 12 h, 10 µM, compound concentration 10 uM

SMILES	Total Cell Count
CCC(=N\O)/C(C)=C/c1ccc(F)cc1 [A-079]	354 and 135
O=c1nc2[nH]c3ccccc3nc-2c(=O)[nH]1 [ALLOXAZINE]	212 and 119

Same assay, conditions: human, 24 h, 1 µM, compound concentration 1 uM

SMILES	Population Apoptotic (%)	Population Fragmented Nuclei (%)	Population Healthy Nuclei (%)	Population Hoechst High Intensity Objects (%)	Population Membrane Permeable-Phenotype (%)	Population Mitochondria Different-Phenotype (%)	Population Mitotic Cells (%)	Population Normal (%)	Population Pyknosed Nuclei (%)	Population Tubulin-Different-Phenotype (%)
CCC(=N\O)/C(C)=C/c1ccc(F)cc1 [A-079]	36.36% and 42.86%	0.47% and 0.53%	90.89% and 88.24%	0%	0.86% and 1.82%	0% and 3.03%	63.64% and 57.14%	100%	8.63% and 11.23%	0.17% and 0.61%
O=c1nc2[nH]c3ccccc3nc-2c(=O)[nH]1 [ALLOXAZINE]	73% and 57%	24% and 16%	66% and 74%	1% and 2%	4% and 5%	1% and 5%	26% and 42%	98% and 97%	8% and 9%	2%

Same assay, conditions: human, 24 h, 1 µM, compound concentration 1 uM

SMILES	Total Cell Count
O=c1nc2[nH]c3ccccc3nc-2c(=O)[nH]1 [ALLOXAZINE]	261 and 146

Same assay, conditions: human, 24 h, 10 µM, compound concentration 10 uM

SMILES	Population Apoptotic (%)	Population Fragmented Nuclei (%)	Population Healthy Nuclei (%)	Population Hoechst High Intensity Objects (%)	Population Membrane Permeable-Phenotype (%)	Population Mitochondria Different-Phenotype (%)	Population Mitotic Cells (%)	Population Normal (%)	Population Pyknosed Nuclei (%)	Population Tubulin-Different-Phenotype (%)
CCC(=N\O)/C(C)=C/c1ccc(F)cc1 [A-079]	43.18% and 38.1%	2.04% and 1.9%	88.96% and 84.81%	0%	0.46% and 2.99%	0% and 8.21%	56.82% and 61.9%	100%	9% and 13.29%	0.23% and 0.75%
O=c1nc2[nH]c3ccccc3nc-2c(=O)[nH]1 [ALLOXAZINE]	78% and 75%	30% and 16%	61% and 80%	0% and 2%	8% and 5%	2% and 4%	21% and 25%	99% and 97%	8% and 2%	2% and 3%

Same assay, conditions: human, 24 h, 10 µM, compound concentration 10 uM

SMILES	Total Cell Count
O=c1nc2[nH]c3ccccc3nc-2c(=O)[nH]1 [ALLOXAZINE]	237 and 148

Same assay, conditions: human, 48 h, 1 µM, compound concentration 1 uM

SMILES	Population Apoptotic (%)	Population Fragmented Nuclei (%)	Population Healthy Nuclei (%)	Population Hoechst High Intensity Objects (%)	Population Membrane Permeable-Phenotype (%)	Population Mitochondria Different-Phenotype (%)	Population Mitotic Cells (%)	Population Normal (%)	Population Pyknosed Nuclei (%)	Population Tubulin-Different-Phenotype (%)
CCC(=N\O)/C(C)=C/c1ccc(F)cc1 [A-079]	43.75% and 67.74%	3.57% and 1.19%	86.9% and 89.55%	0%	0.29% and 1.67%	0.1% and 3%	56.25% and 32.26%	100%	9.52% and 9.25%	0.2% and 1%
O=c1nc2[nH]c3ccccc3nc-2c(=O)[nH]1 [ALLOXAZINE]	84% and 76%	19% and 18%	71% and 72%	1% and 6%	1% and 4%	1% and 2%	15% and 23%	98% and 93%	9% and 8%	1% and 2%

Same assay, conditions: human, 48 h, 1 µM, compound concentration 1 uM

SMILES	Total Cell Count
O=c1nc2[nH]c3ccccc3nc-2c(=O)[nH]1 [ALLOXAZINE]	362 and 207

Same assay, conditions: human, 48 h, 10 µM, compound concentration 10 uM

SMILES	Population Apoptotic (%)	Population Fragmented Nuclei (%)	Population Healthy Nuclei (%)	Population Hoechst High Intensity Objects (%)	Population Membrane Permeable-Phenotype (%)	Population Mitochondria Different-Phenotype (%)	Population Mitotic Cells (%)	Population Normal (%)	Population Pyknosed Nuclei (%)	Population Tubulin-Different-Phenotype (%)
CCC(=N\O)/C(C)=C/c1ccc(F)cc1 [A-079]	34.57% and 41.18%	3.23% and 2.2%	88.86% and 85.35%	0	0.55% and 1.72%	0.11% and 5.58%	65.43% and 58.82%	100	7.92% and 12.45%	0.33% and 0%
O=c1nc2[nH]c3ccccc3nc-2c(=O)[nH]1 [ALLOXAZINE]	90% and 76%	26% and 12%	66% and 79%	1	5% and 3%	1%	9% and 23%	98	6% and 8%	2%

Same assay, conditions: human, 48 h, 10 µM, compound concentration 10 uM

SMILES	Total Cell Count
O=c1nc2[nH]c3ccccc3nc-2c(=O)[nH]1 [ALLOXAZINE]	321 and 210
